Experimental data reported in ChEMBL document CHEMBL1121449, “Synthesis and antineoplastic activity of hydroquinone dialdehydes” (J Med Chem, 1980).

What was measured:
[1] = system: Mus musculus; assay: (§1) Tested for change in body weight from onset to termination at dose of 10 mg/kg; assay type: functional
Procedure, shortened: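 Tumor-bearing mice were dosed ip once daily for 6 consecutive days from 24 h after ip tumor implantation; saline controls. Each group was weighed on day 7, the day after the last injection, and the change from the implantation day (day 0) was expressed as % body-weight change, used as a toxicity measure.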

[2] = system: Mus musculus; assay: Tested for number of animal surviving at least 50 days out of 25 animal treated at dose of 15 mg/kg
[3] = system: Mus musculus; assay: Tested for change in body weight from onset to termination at dose of 1.25 mg/kg; assay type: functional
Procedure, shortened: (§2)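 Female CD-1 mice inoculated ip with 0.1 mL of 10^7 Sarcoma 180 ascites cells/mL. Drug in 0.9% NaCl with 5% ethanol and Tween 80, serially diluted in saline, given ip once daily for 6 days starting 24 h after implantation. Dose based on mean starting weight. Controls received saline. Weight change recorded from day 0 to day 7, as % change.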

[4] = system: Mus musculus; assay: Tested for Mice bearing […] 755 surviving at least 50 days out of 5 animal treated at dose of 5 mg/kg; assay type: functional
Procedure, shortened: (§3)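 Female AKD2F1 mice, adenocarcinoma 755, 0.1 mL of 10^7 cells/mL given ip. Vehicle 0.9% NaCl/5% ethanol/Tween 80, serially diluted with saline. Dosed ip at 0.5 mL once daily for 6 consecutive days starting 24 h post-implant; saline controls. T/C is the mean survival of non-50-day survivors as % of controls. Survivors are those alive ≥50 days.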

[5] = system: Mus musculus; assay: Tested for Mice bearing Ehrlich carcinoma surviving at least 50 days out of 10 animal treated at dose of 10 mg/kg; assay type: functional
Procedure, shortened: (§4)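 Female CD-1 mice, Ehrlich ascites carcinoma, 0.1 mL of 10^7 cells/mL given ip. Drug in 0.9% NaCl with 5% ethanol and trace Tween 80, serially diluted with saline. Dosed ip at 0.5 mL once daily for 6 days from 24 h post-implant; saline controls. T/C is the mean survival of treated mice dying before 50 days as % of controls. Survivors are those alive ≥50 days.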

[6] = system: Mus musculus; assay: Tested for mean survival time treated animal not surviving 50 days as a percentage at dose of 5 mg/kg; assay type: functional
Procedure, shortened: (§5)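 Female CD-1 mice, Sarcoma 180 ascites, 0.1 mL of 10^7 cells/mL given ip. Drug in 0.9% NaCl, 5% ethanol, Tween 80, serially diluted with saline. Dosed ip at 0.5 mL daily for 6 days from 24 h post-implant; daily dose based on starting mean weight. T/C is the mean survival of treated mice dying before 50 days vs controls. Survivors are those alive ≥50 days out of those treated.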

[7] = system: Mus musculus; assay: Tested for Mice bearing […] 755 surviving at least 50 days out of 5 animal treated at dose of 20 mg/kg; assay type: functional; procedure, shortened: as §3
[8] = system: Mus musculus; assay: Tested for Mice bearing […] 755 surviving at least 50 days out of 5 animal treated at dose of 10 mg/kg; assay type: functional; procedure, shortened: as §3
[9] = system: Mus musculus; assay: Tested for mean survival time treated animal not surviving 50 days as a percentage at dose of 20 mg/kg; assay type: functional; procedure, shortened: as §5
[10] = system: Mus musculus; assay: Tested for mean survival time of Mice bearing Ehrlich carcinoma not surviving 50 days as a percentage at dose of 5 mg/kg; assay type: functional; procedure, shortened: as §4
[11] = system: Mus musculus; assay: Tested for change in body weight of Mice bearing Ehrlich carcinoma from onset to termination at dose of 5 mg/kg; assay type: functional
Procedure, shortened: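 Female CD-1 mice given ip implants of Ehrlich carcinoma (0.1 mL of 10^7 cells/mL). Drug in saline containing 5% ethanol and Tween 80, injected ip once daily for 6 consecutive days from 24 h post-implant. Controls received 0.9% NaCl. % body weight change measured between tumor implantation (day 0) and day 7.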

[12] = system: Mus musculus; assay: Tested for mean survival time treated animal not surviving 50 days as a percentage at dose of 2.5 mg/kg; assay type: functional; procedure, shortened: as §5
[13] = system: Mus musculus; assay: Tested for mean survival time of Mice bearing Ehrlich carcinoma not surviving 50 days as a percentage at dose of 10 mg/kg; assay type: functional; procedure, shortened: as §4
[14] = Tested for inhibition of growth of sarcoma 180 cells in culture; assay type: functional, cell-based; details: Mus musculus
Procedure, shortened: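 Sarcoma 180 cells in suspension in Fischer's medium with 10% horse serum and penicillin/streptomycin, seeded at 10^4 cells/mL. Drug added from 10× stocks in 10% Me2SO/PBS, final 1–100 μM. Control cultures contained 1% Me2SO. Triplicate Coulter counts at 24, 48 and 72 h. IC50 read from a plot of inhibition of cell-number increase at 72 h versus concentration.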

[15] = system: Mus musculus; assay: Tested for number of animal surviving at least 50 days out of 5 animal treated at dose of 5 mg/kg
[16] = system: Mus musculus; assay: Tested for mean survival time of Mice bearing […] 755 not surviving 50 days as a percentage at dose of 5 mg/kg; assay type: functional; procedure, shortened: as §3
[17] = system: Mus musculus; assay: Tested for change in body weight from onset to termination at dose of 5 mg/kg; assay type: functional; procedure, shortened: as §2
[18] = system: Mus musculus; assay: Tested for number of animal surviving at least 50 days out of 10 animal treated at dose of 2.5 mg/kg; assay type: functional; procedure, shortened: as §5
[19] = system: Mus musculus; assay: Tested for change in body weight of Mice bearing […] 755 from onset to termination at dose of 10 mg/kg; assay type: functional
Procedure, shortened: (§6)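 Adenocarcinoma 755 implanted ip (0.1 mL of 10^7 cells/mL) in female AKD2F1 mice. Daily ip dosing for 6 days beginning 24 h after implantation, vehicle 0.9% NaCl/5% ethanol/Tween 80, lower doses by saline dilution. Control mice received saline. Weight difference between day 0 and day 7 taken as % change and used as a toxicity measure.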

[20] = system: Mus musculus; assay: Tested for Mice bearing Ehrlich carcinoma surviving at least 50 days out of 10 animal treated at dose of 5 mg/kg; assay type: functional; procedure, shortened: as §4
[21] = system: Mus musculus; assay: Tested for mean survival time of Mice bearing […] 755 not surviving 50 days as a percentage at dose of 20 mg/kg; assay type: functional; procedure, shortened: as §3
[22] = system: Mus musculus; assay: Tested for change in body weight from onset to termination at dose of 15 mg/kg; assay type: functional; procedure, shortened: as §2
[23] = system: Mus musculus; assay: Tested for mean survival time of Mice bearing Ehrlich carcinoma not surviving 50 days as a percentage at dose of 20 mg/kg; assay type: functional; procedure, shortened: as §4
[24] = system: Mus musculus; assay: Tested for mean survival time of Mice bearing […] 755 not surviving 50 days as a percentage at dose of 10 mg/kg; assay type: functional; procedure, shortened: as §3
[25] = system: Mus musculus; assay: Tested for mean survival time treated animal not surviving 50 days as a percentage at dose of 10 mg/kg; assay type: functional; procedure, shortened: as §5
[26] = system: Mus musculus; assay: Tested for change in body weight from onset to termination at dose of 2.5 mg/kg; assay type: functional; procedure, shortened: as §2
[27] = system: Mus musculus; assay: Tested for Mice bearing Ehrlich carcinoma surviving at least 50 days out of 10 animal treated at dose of 20 mg/kg; assay type: functional; procedure, shortened: as §4
[28] = system: Mus musculus; assay: Tested for number of animal surviving at least 50 days out of 10 animal treated at dose of 15 mg/kg; assay type: functional; procedure, shortened: as §5
[29] = system: Mus musculus; assay: Tested for change in body weight of Mice bearing […] 755 from onset to termination at dose of 20 mg/kg; assay type: functional; procedure, shortened: as §6
[30] = system: Mus musculus; assay: Tested for mean survival time treated animal not surviving 50 days as a percentage at dose of 15 mg/kg; assay type: functional; procedure, shortened: as §5
[31] = system: Mus musculus; assay: Tested for number of animal surviving at least 50 days out of 10 animal treated at dose of 20 mg/kg; assay type: functional; procedure, shortened: as §5
[32] = system: Mus musculus; assay: Tested for mean survival time treated animal not surviving 50 days as a percentage at dose of 1.25 mg/kg; assay type: functional; procedure, shortened: as §5
[33] = system: Mus musculus; assay: Tested for change in body weight of Mice bearing […] 755 from onset to termination at dose of 5 mg/kg; assay type: functional; procedure, shortened: as §6
[34] = system: Mus musculus; assay: Tested for change in body weight from onset to termination at dose of 20 mg/kg; assay type: functional; procedure, shortened: as §2
[35] = system: Mus musculus; assay: as §1; assay type: functional; procedure, shortened: as §2; remark: listed apart in the source
[36] = system: Mus musculus; assay: Tested for number of animal surviving at least 50 days out of 5 animal treated at dose of 30 mg/kg; assay type: functional; procedure, shortened: as §5
[37] = system: Mus musculus; assay: Tested for number of animal surviving at least 50 days out of 5 animal treated at dose of 20 mg/kg; assay type: functional; procedure, shortened: as §5
[38] = system: Mus musculus; assay: Tested for mean survival time treated animal not surviving 50 days as a percentage at dose of 30 mg/kg; assay type: functional; procedure, shortened: as §5
[39] = system: Mus musculus; assay: Tested for number of animal surviving at least 50 days out of 5 animal treated at dose of 10 mg/kg; assay type: functional; procedure, shortened: as §5
[40] = system: Mus musculus; assay: Tested for change in body weight from onset to termination at dose of 30 mg/kg; assay type: functional; procedure, shortened: as §2
[41] = system: Mus musculus; assay: Tested for number of animal surviving at least 50 days out of 5 animal treated at dose of 0.31 mg/kg; assay type: functional; procedure, shortened: as §5
[42] = system: Mus musculus; assay: Tested for change in body weight from onset to termination at dose of mg/kg; assay type: functional; procedure, shortened: as §2
[43] = system: Mus musculus; assay: Tested for number of animal surviving at least 50 days out of 15 animal treated at dose of 5 mg/kg; assay type: functional; procedure, shortened: as §5
[44] = system: Mus musculus; assay: Tested for mean survival time treated animal not surviving 50 days as a percentage at dose of 0.31 mg/kg; assay type: functional; procedure, shortened: as §5
[45] = system: Mus musculus; assay: Tested for change in body weight from onset to termination at dose of 0.63 mg/kg; assay type: functional; procedure, shortened: as §2
[46] = system: Mus musculus; assay: Tested for number of animal surviving at least 50 days out of 5 animal treated at dose of 0.63 mg/kg; assay type: functional; procedure, shortened: as §5
[47] = system: Mus musculus; assay: Tested for number of animal surviving at least 50 days out of 10 animal treated at dose of 1.25 mg/kg; assay type: functional; procedure, shortened: as §5
[48] = system: Mus musculus; assay: Tested for mean survival time treated animal not surviving 50 days as a percentage at dose of 0.63 mg/kg; assay type: functional; procedure, shortened: as §5
[49] = system: Mus musculus; assay: Tested for number of animal surviving at least 50 days out of 15 animal treated at dose of 2.5 mg/kg; assay type: functional; procedure, shortened: as §5

CCCc1c(O)c(C=O)c(C=O)c(O)c1CCC
Activity [1]: -1%
Survivors [2]: 2
Activity [3]: 10%
Survivors [4]: 4
Survivors [5]: 4
Activity [6]: 205%
Survivors [7]: 3
Survivors [8]: 4
Activity [9]: 150%
Activity [10]: 154%
Activity [11]: 5%
Mean survival time, treated vs control (T/C) [12]: 138%
Activity [13]: 202%
IC50 [14]: 29 µM
Survivors [15]: 4
Activity [16]: 16%
Activity [17]: 9%
Survivors [18]: 0
Activity [19]: -15%
Survivors [20]: 0
Activity [21]: 35%
Activity [22]: 2%
Activity [23]: 166%
Activity [24]: 22%
Activity [25]: 178%
Activity [26]: 9%
Survivors [27]: 1
Survivors [28]: 0
Activity [29]: -15%
Activity [30]: 171%
Survivors [31]: 0
Activity [32]: 88%
Activity [33]: -16%
Activity [34]: -3%

Cc1c(C)c(O)c(C=O)c(C)c1O
Activity [35]: 25%
Activity [9]: 84%
Survivors [36]: 0
IC50 [14]: 27 µM
Survivors [37]: 0
Activity [38]: 89%
Activity [25]: 94%
Survivors [39]: 0
Activity [40]: 17%
Activity [34]: 25%

O=Cc1ccccc1C=O [ORTHO-PHTHALALDEHYDE]
Survivors [41]: 0
Activity [1]: -3%
Activity [3]: 4%
Activity [42]: 15%
Survivors [43]: 0
Activity [6]: 99%
Activity [44]: 121%
Mean survival time, treated vs control (T/C) [12]: 154%
IC50 [14]: 12 µM
Activity [17]: -2%
Activity [45]: 5%
Activity [25]: 43%
Survivors [46]: 0
Activity [26]: 0%
Survivors [39]: 0
Survivors [47]: 1
Activity [32]: 176%
Activity [48]: 193%
Survivors [49]: 0
